# Measurements of several laboratories.
# Each line is one published result; the experiments were not run side by side.
# Organism: Staphylococcus aureus
# Effect on: microbial growth
Structure (SMILES),technique,strain,time,notes,MIC
CCCCCCCC(=O)NP(=O)(O)O,,ATCC33591 MRSA,,drug-resistant strain,> 200 µg/mL
O=C(Nc1ccc(Cl)c(C(F)(F)F)c1)N1CCCCC1,,NCTC8325,,,30 µM
COc1cccc(-c2nc3ccc(C)cc3[nH]2)c1,broth dilution,ATCC43300 MRSA,,drug-resistant strain,256 µg/mL
CC(c1ccc(Cl)c(Cl)c1)n1cnc2cc3c(cc21)CCCC3 (centres unmarked),,,,,3.1 to 6.3 µg/mL
CN[C@H](CC(C)C)C(=O)N[C@H]1C(=O)N[C@@H](CC(N)=O)C(=O)N[C@H]2C(=O)N[C@H]3C(=O)N[C@H](C(=O)N[C@H](C(=O)O)c4cc(O)cc(O)c4-c4cc3ccc4O)[C@H](O)c3ccc(c(Cl)c3)Oc3cc2cc(c3O[C@@H]2O[C@H](CO)[C@@H](O)[C@H](O)[C@H]2O[C@H]2C[C@](C)(N)[C@H](O)[C@H](C)O2)Oc2ccc(cc2Cl)[C@H]1O,,UAMS1,,,1 µg/mL
CN[C@H](CC(C)C)C(=O)N[C@H]1C(=O)N[C@@H](CC(N)=O)C(=O)N[C@H]2C(=O)N[C@H]3C(=O)N[C@H](C(=O)N[C@H](C(=O)O)c4cc(O)cc(O)c4-c4cc3ccc4O)[C@H](O)c3ccc(c(Cl)c3)Oc3cc2cc(c3O[C@@H]2O[C@H](CO)[C@@H](O)[C@H](O)[C@H]2O[C@H]2C[C@](C)(N)[C@H](O)[C@H](C)O2)Oc2ccc(cc2Cl)[C@H]1O,broth dilution,ATCCBAA41,,drug-resistant strain,1 µg/mL
COC(=O)c1cc(-c2cccc(NC(=O)Nc3cccc(F)c3)c2)on1,broth dilution,ATCC29213,,,> 64 µg/mL
O=C(CCCCC1CCCCC1)NP(=O)(O)O,,ATCC33591 MRSA,,drug-resistant strain,> 200 µg/mL
CN[C@H](CC(C)C)C(=O)N[C@H]1C(=O)N[C@@H](CC(N)=O)C(=O)N[C@H]2C(=O)N[C@H]3C(=O)N[C@H](C(=O)N[C@H](C(=O)O)c4cc(O)cc(O)c4-c4cc3ccc4O)[C@H](O)c3ccc(c(Cl)c3)Oc3cc2cc(c3O[C@@H]2O[C@H](CO)[C@@H](O)[C@H](O)[C@H]2O[C@H]2C[C@](C)(N)[C@H](O)[C@H](C)O2)Oc2ccc(cc2Cl)[C@H]1O,broth dilution,BAA44 MRSA,,drug-resistant strain,0.59 µM
CN[C@H](CC(C)C)C(=O)N[C@H]1C(=O)N[C@@H](CC(N)=O)C(=O)N[C@H]2C(=O)N[C@H]3C(=O)N[C@H](C(=O)N[C@H](C(=O)O)c4cc(O)cc(O)c4-c4cc3ccc4O)[C@H](O)c3ccc(c(Cl)c3)Oc3cc2cc(c3O[C@@H]2O[C@H](CO)[C@@H](O)[C@H](O)[C@H]2O[C@H]2C[C@](C)(N)[C@H](O)[C@H](C)O2)Oc2ccc(cc2Cl)[C@H]1O,,MRSA,,,8 µg/mL
CCC1C(=NOCc2cn(-c3ccccc3)nn2)CC(c2ccccc2)OC1c1ccccc1 (centres unmarked),broth dilution,MTCC96,24 h,,50 µg/mL
COC(=O)c1cc(-c2cccc(NC(=O)Nc3ccc(C(F)(F)F)cc3)c2)on1,broth dilution,ATCC29213,,,8 to 16 µg/mL
CSc1ccc(-c2nc3ccc(C)cc3[nH]2)cc1,broth dilution,ATCC43300 MRSA,,drug-resistant strain,32 µg/mL
COC(=O)c1cc(-c2cccc(NC(=O)Nc3c(C)cccc3C)c2)on1,broth dilution,ATCC29213,,,> 64 µg/mL
Cc1ccc2nc(-c3ccco3)[nH]c2c1,broth dilution,ATCC43300 MRSA,,drug-resistant strain,256 µg/mL
CC1(C)CC[C@]2(C(=O)O)CC[C@]3(C)C(=CC[C@@H]4[C@@]5(C)CC[C@H](O)C(C)(C)[C@@H]5CC[C@]43C)[C@@H]2C1,,ATCC25923,,,32 µg/mL
O=[N+]([O-])c1ccc(-c2nc3ccccc3[nH]2)cc1,broth dilution,ATCC43300 MRSA,,drug-resistant strain,256 µg/mL
CCC(CC)c1cc(CCN2CCCN(Cc3ccc(C(F)(F)F)cc3)CC2)nc(-c2ccncc2)n1,,ATCCBAA1717,,"drug-resistant strain, clinical isolate",4 µg/mL
C=CCn1c(-c2ccc(Cl)cc2)nc2ccc(C)cc21,broth dilution,ATCC43300 MRSA,,drug-resistant strain,32 µg/mL
COC(=O)c1cc(-c2cccc(NC(=S)Nc3ccc(OC)cc3)c2)on1,broth dilution,ATCC29213,,,> 64 µg/mL
